# Measurements taken from ChEMBL document CHEMBL5331102, “Novel S1R agonists counteracting NMDA excitotoxicity and oxidative stress: A step forward in the discovery of neuroprotective agents” (Eur J Med Chem, 2023).
# Calls of active or inactive are those of the source. No cut-off for these calls is given here.
# How the values were obtained:
# [1] = biological target: T1, Sigma non-opioid intracellular receptor 1 (Homo sapiens, UniProt Q99720); test: Displacement of [3H]-(+)-pentazocine from sigma 1 receptor (unknown origin) at 25 nM by scintillation counting analysis; conditions: filed as agonist
# T1 sequence (Q99720 whole entry): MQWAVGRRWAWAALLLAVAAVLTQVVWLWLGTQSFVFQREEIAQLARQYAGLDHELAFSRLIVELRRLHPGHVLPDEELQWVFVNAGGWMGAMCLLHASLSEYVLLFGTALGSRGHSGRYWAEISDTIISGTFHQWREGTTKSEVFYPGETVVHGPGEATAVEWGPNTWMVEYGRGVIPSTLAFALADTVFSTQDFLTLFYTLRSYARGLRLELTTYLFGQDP
# How it was run: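 Single-concentration screen at 25 nM test compound against [3H](+)pentazocine (15 nM) at S1R; scintillation counting; result given as % inhibition of control specific binding, i.e. 100 minus measured/control specific binding ×100.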
# [2] = biological target: Glutamate [NMDA] receptor (Homo sapiens) (UniProt Q05586+Q12879+Q13224+O15399+O60391+Q14957+Q8TCU5); test: Displacement of [3H]CGP39653 from human NMDAR at 25 nM by scintillation counting analysis; format: protein-complex assay
# How it was run: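 NMDA receptor binding with [3H]CGP39653 (5 nM) as radioligand, test compound at 25 nM; displacement read by scintillation counting and reported as % inhibition of control specific binding.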
# [3] = biological target: T1, Sigma non-opioid intracellular receptor 1; test: Displacement of [3H]-(+)-pentazocine from sigma 1 receptor (unknown origin) assessed as inhibition constant by scintillation counting analysis
# How it was run: (§1)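 Radioligand displacement at S1R with [3H](+)pentazocine (15 nM) and at S2R with [3H]DTG (25 nM); S2R assay includes 1 μM cold (+)pentazocine to mask S1R sites. Bound radioactivity counted by scintillation. IC50 and Hill slope from non-linear Hill fit of competition curves; Ki by Cheng–Prusoff using radioligand concentration and KD from Scatchard plot.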
# [4] = biological target: Sigma intracellular receptor 2 (Homo sapiens, UniProt Q5BJF2); test: Displacement of [3H]DTG from sigma 2 receptor (unknown origin) assessed as inhibition constant by scintillation counting analysis; how it was run: as §1
# Sequence of Sigma intracellular receptor 2 (Q5BJF2 whole entry): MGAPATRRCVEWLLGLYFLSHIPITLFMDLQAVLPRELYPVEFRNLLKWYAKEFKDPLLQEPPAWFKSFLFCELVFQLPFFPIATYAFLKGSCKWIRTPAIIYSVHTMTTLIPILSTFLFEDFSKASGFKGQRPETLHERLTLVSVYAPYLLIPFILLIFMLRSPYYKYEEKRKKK
# [5] = Selectivity index, ratio of Ki for displacement of [3H]DTG from sigma 2 receptor (unknown origin) to Ki for displacement of [3H]-(+)-pentazocine from sigma 1 receptor (unknown origin)
# PC-12 = test: Neuroprotective activity in rat PC12 cells assessed as induction of NGF-mediated neurite outgrowth at 0.1 to 5 uM by neurite outgrowth assay; format: functional, cell-based; conditions: dose 0.1-5 µM
# How it was run: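 PC12 cells stimulated with NGF (2.5 nM) and treated with compound up to 5 μM, alone or after pre-treatment with S1R antagonist NE-100 (3 μM); read-out is percentage of cells bearing neurite sprouts; mean ± SEM of three independent experiments.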
# SH-SY5Y [6] = test: Neuroprotective activity in human SH-SY5Y cells assessed as prevention of rotenone induced cell damage by measuring cell viability at 1 uM preincubated with PB212 for 1hrs followed by compound addition in presence of rotenone and measured after 24 hrs by MTT assay; format: functional, cell-based
# How it was run: (§2)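 SH-SY5Y cells pre-incubated 1 h with S1R antagonist PB212 (5 μM), then treated with compound (1 or 5 μM) plus PB212 (5 μM) and either rotenone 25 μM or NMDA 250 μM for 24 h; viability by MTT; two-way ANOVA with Bonferroni post hoc test.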
# SH-SY5Y [7] = test: Neuroprotective activity in human SH-SY5Y cells assessed as prevention of oligomycin induced cell damage by measuring cell viability at 0.1 to 5 uM incubated for 24 hrs in presence of oligomycin by MTT assay; format: functional, cell-based; conditions: dose 0.1-5 µM
# How it was run: (§3)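 SH-SY5Y cells (~7000/well) co-incubated 24 h at 37 °C in 2% FBS medium with toxic stimulus (NMDA 250 μM or oligomycin 2.5 μM) plus compound at 0.1–5 μM. Viability by MTT, expressed as % of control.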
# SH-SY5Y [8] = test: Neuroprotective activity in human SH-SY5Y cells assessed as prevention of NMDA induced cytotoxicity by measuring cell viability at 0.1 to 5 uM incubated for 24 hrs in presence of NMDA by MTT assay; format: functional, cell-based; conditions: dose 0.1-5 µM; how it was run: as §3
# SH-SY5Y [9] = test: Neuroprotective activity in human SH-SY5Y cells assessed as prevention of NMDA induced cytotoxicity by measuring cell viability at 1 uM preincubated with PB212 for 1hrs followed by compound addition in presence of NMDA and measured after 24 hrs by MTT assay; format: functional, cell-based; how it was run: as §2
# PANC-1 = test: Cytotoxicity against human PANC-1 cells assessed as reduction in cell survival rate at 100 uM incubated for 48 to 72 hrs by MTT assay; format: toxicity, cell-based; conditions: panc-1, 100 µM, time 48-72 hrs
# How it was run: (§4)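 Cancer lines grown in Ham's F-12K or DMEM with 10% FBS, used in exponential growth; seeded 2500 cells/well, exposed to 0.1–100 μM for 24, 48 and 72 h continuous. Viability by CellTiter 96 AQueous One (tetrazolium) absorbance at 490 nm; three independent experiments in quadruplicate, % survival vs untreated.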
# LoVo [10] = test: Cytotoxicity against human LoVo cells assessed as reduction in cell survival rate at 100 uM incubated for 48 to 72 hrs by MTT assay; format: toxicity, cell-based; conditions: time 48-72 hrs; how it was run: as §4
# LoVo [11] = test: Cytotoxicity against human LoVo cells assessed as reduction in cell survival rate at <=10 uM incubated for 24 to 72 hrs by MTT assay; format: toxicity, cell-based; conditions: time 24-72 hrs; how it was run: as §4
# [12] = Thermodynamic solubility of the compound in HC1/KCl buffer at pH 1.2 incubated for 24 hrs; format: physicochemical; conditions: HCl/KCl buffer, read-out: Therm_solubility
# How it was run: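 10 mM DMSO stock diluted 1:100 into buffer (HCl/KCl pH 1.2; KH2PO4/NaOH pH 6.8; KH2PO4/Na2HPO4 pH 7.4), 1% v/v DMSO final; shaken 24 h at 1200 rpm, filtered through 0.45 μm polycarbonate membrane, filtrate diluted 1:1 with MeOH and analysed.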
# [13] = Toxicity in Zebrafish embryos assessed as morphological abnormality at 0.1 to 50 uM incubated for 5 days by Teratogenic test; design: species or system Danio rerio, Embryo; conditions: in vivo, 120 h, dose 0.1-50 µM, time 5 day
# How it was run: (§5)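 Tg(GFAP:GFP) zebrafish embryos from 2 female × 1 male matings, 8 embryos per control or concentration, exposed from 1 h post-fertilization and kept at 28 °C for about 5 days without medium change. At 5 dpf (120 h) mortality and developmental abnormalities (tail shape, heart, pigmentation) were scored, with morphology given a severity score.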
# [14] = Toxicity in Zebrafish embryos assessed as normal and vital phenotype at 0.1 to 1 uM incubated for 5 days by Teratogenic test; design: species or system Danio rerio, Embryo; conditions: in vivo, 120 h, dose 0.1-1 µM, time 5 day
# How it was run: (§6)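 Tg(GFAP:GFP) zebrafish embryos, 8 per group, exposed from 1 h post-fertilization to increasing compound concentrations at 28 °C for about 5 days without medium change; mortality, developmental defects and morphology score assessed at 5 dpf.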
# [15] = Toxicity in Zebrafish embryos assessed as decrease in embryo vitality rate at 10 to 50 uM incubated for 5 days by Teratogenic test; design: species or system Danio rerio; conditions: in vivo, 120 h, dose 10-50 µM, time 5 day; how it was run: as §5
# [16] = Toxicity in Zebrafish embryos assessed as increase in embryo vitality structure damage at 10 to 50 uM incubated for 5 days by Teratogenic test; design: species or system Danio rerio; conditions: in vivo, 120 h, dose 10-50 µM, time 5 day; how it was run: as §5
# [17] = Toxicity in Zebrafish embryos assessed as morphological abnormality by observing short and up-curved tail at 10 uM incubated for 5 days by Teratogenic test; design: species or system Danio rerio; conditions: in vivo, 120 h, time 5 day; how it was run: as §6
# [18] = Toxicity in Zebrafish embryos assessed as death at 50 uM incubated for 5 days by Teratogenic test; design: species or system Danio rerio, Embryo; conditions: in vivo, 120 h, time 5 day; how it was run: as §5
# SH-SY5Y [19] = test: Cytotoxicity against human SH-SY5Y cells assessed as cell viability at 100 uM incubated for 72 hrs by MTT assay
SMILES,Activity [1],Activity [2],Ki [3],Ki [4],Ratio Ki [5],Activity (PC-12),Activity (SH-SY5Y [6]),Activity (SH-SY5Y [7]),Activity (SH-SY5Y [8]),Activity (SH-SY5Y [9]),Activity (PANC-1),Activity (LoVo [10]),Activity (LoVo [11]),solubility thermodynamic at 24 h [12],Activity [13],Activity [14],Activity [15],Activity [16],Activity [17],Activity [18],also measured
c1ccc(CC2CCN(CCCOc3ccccc3)CC2)cc1,> 95%,< 11.9%,1.1 nM,88 nM,80,Dose-Dependent Effect,inactive,inactive,Active,inactive,20%,40%,Non-Toxic,2800 µg/mL,Toxic,Non-Toxic,Toxic,Toxic,Toxic,Toxic,Activity (SH-SY5Y [19]): 82%
c1ccc(CC2CCN(CCOc3ccccc3)CC2)cc1,> 95%,< 11.9%,0.93 nM,72 nM,77,Dose-Dependent Effect,inactive,inactive,Active,inactive,20%,40%,Non-Toxic,7800 µg/mL,Toxic,Non-Toxic,Toxic,Toxic,75%,Toxic,Activity (SH-SY5Y [19]): 76%
